# Data reported in PMC3748591 (Bioorganic & medicinal chemistry, 2011).
# Key:
# Human SphK1 = Human SphK1 (Homo sapiens, UniProt Q9NYA1); experiment: Sphingosine kinase assay, in vitro inhibition of SphK1; assay type: biochemical; details: initial screen at 100 μM inhibitor
# mouse SphK2 = molecular target: T1, mouse SphK2 (Mus musculus, UniProt Q9JIA7); experiment: Sphingosine kinase assay, in vitro inhibition of SphK2; assay type: biochemical; details: initial screen at 100 μM inhibitor
# T1 sequence (Q9JIA7 1-617): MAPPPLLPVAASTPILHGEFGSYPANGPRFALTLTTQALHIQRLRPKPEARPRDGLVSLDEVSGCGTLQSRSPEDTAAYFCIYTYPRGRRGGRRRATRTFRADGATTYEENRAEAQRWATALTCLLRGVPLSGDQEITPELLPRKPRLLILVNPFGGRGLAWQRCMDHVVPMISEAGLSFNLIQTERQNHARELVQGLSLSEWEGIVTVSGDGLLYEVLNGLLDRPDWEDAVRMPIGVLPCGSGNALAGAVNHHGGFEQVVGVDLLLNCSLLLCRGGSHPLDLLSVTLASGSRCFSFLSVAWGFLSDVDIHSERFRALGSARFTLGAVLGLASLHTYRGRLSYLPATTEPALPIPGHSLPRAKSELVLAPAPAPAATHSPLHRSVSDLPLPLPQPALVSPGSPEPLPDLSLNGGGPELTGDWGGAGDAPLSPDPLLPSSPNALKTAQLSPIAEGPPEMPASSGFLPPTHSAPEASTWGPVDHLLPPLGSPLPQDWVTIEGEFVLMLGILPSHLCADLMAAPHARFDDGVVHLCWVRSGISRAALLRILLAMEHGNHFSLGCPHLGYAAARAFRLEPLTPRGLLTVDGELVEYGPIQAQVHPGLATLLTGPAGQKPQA
# SphK2 = molecular target: T2, SphK2 (Homo sapiens, UniProt Q9NRA0); experiment: FTY720 phosphorylation in intact U937 cells; assay type: cell-based; details: U937 cells exposed to FTY720 and 10 μM inhibitor, 2 h; cell pellet, LC/MS
# T2 sequence (Q9NRA0 1-654): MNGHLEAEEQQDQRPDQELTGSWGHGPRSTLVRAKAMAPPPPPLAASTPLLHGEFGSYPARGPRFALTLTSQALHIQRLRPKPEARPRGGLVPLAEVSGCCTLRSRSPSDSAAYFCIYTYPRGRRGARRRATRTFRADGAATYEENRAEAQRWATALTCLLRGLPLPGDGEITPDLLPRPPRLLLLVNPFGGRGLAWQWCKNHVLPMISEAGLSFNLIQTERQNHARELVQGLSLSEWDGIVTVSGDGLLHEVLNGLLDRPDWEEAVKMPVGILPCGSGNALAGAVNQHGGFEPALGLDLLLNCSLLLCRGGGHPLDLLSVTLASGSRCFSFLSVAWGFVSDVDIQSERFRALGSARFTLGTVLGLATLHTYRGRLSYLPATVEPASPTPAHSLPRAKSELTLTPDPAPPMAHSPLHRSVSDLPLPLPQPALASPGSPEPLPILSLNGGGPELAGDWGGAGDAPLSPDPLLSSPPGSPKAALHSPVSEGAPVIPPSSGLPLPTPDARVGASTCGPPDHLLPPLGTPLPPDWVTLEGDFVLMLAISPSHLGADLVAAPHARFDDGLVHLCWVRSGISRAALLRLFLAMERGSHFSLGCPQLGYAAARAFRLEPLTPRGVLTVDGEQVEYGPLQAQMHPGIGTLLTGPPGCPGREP
# Summary of the method: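 Cultured U937 cells were given exogenous FTY720 plus 10 μM test compound for 2 h, then pelleted by centrifugation. Pellet FTY720 and FTY720-P were measured by LC/ESI-MS/MS: C18 reverse phase, water/methanol/formic acid gradient, 1 mL/min. MRM was 308.4→255.1 and 388.4→255.1, with C17S1P and C17-sphingosine as internal standards, quantified by peak area. Results are moles per million cells, means ± SD of three independent experiments, unpaired two-tailed t-test.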
# U937 cells = experiment: S1P levels in U937 cells; assay type: cell-based, human; details: LC/MS, data not shown
# [1] = system: Akt and ERK phosphorylation; experiment: Akt/ERK phosphorylation in U937 cells; assay type: cell-based, human; details: different concentrations, 16 h (legend: 24 h), Western blot
# Summary of the method: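 U937 cells pretreated with test compound at a range of concentrations for 24 h (legend; the methods say times "usually 2 h"). Cells were washed in PBS, Dounce-lysed, and equal protein run on 10% SDS–PAGE, then transferred to nitrocellulose. Blots were blocked in 5% milk/TBS pH 7.4 with 0.1% Tween 20, probed 1 h with anti-ERK, p-ERK, Akt, p-Akt and β-actin (1:1000), then HRP anti-IgG (1:2000), with chemiluminescent detection. PD098059 (10 μM) served as ERK positive control.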
# Sequence of Human SphK1 (Q9NYA1 whole entry): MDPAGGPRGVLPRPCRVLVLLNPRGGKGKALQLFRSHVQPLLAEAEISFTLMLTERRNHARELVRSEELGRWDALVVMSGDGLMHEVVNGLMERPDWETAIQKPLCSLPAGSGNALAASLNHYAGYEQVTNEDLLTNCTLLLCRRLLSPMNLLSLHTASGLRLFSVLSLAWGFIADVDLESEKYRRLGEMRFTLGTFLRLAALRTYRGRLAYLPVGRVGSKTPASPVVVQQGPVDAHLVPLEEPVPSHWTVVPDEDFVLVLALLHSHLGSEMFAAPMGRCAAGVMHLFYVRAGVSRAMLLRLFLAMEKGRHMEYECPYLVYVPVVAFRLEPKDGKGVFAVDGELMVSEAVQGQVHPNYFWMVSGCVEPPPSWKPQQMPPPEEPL
Structure (SMILES),"inhibition of SphK1, result in words (Human SphK1)","inhibition of SphK2, result in words (mouse SphK2)",accumulation of FTY720 in cells (SphK2),production of FTY720-P (SphK2),S1P levels (U937 cells),Akt phosphorylation [1],ERK phosphorylation [1]
"CCCCCCCCc1ccc(C2CCC(=CC(=O)OC)CC2)cc1 (centres unmarked) [Compound 5, Methyl 2-(4-(4-octylphenyl)cyclohexylidene)acetate]",inactive against SphK1,did not cross the 50% threshold,,,,,
"CCCCCCCCc1ccc(C2CCC(=CCO)CC2)cc1 (centres unmarked) [Compound 6, 2-(4-(4-Octylphenyl)cyclohexylidene)ethanol]",inactive against SphK1,did not cross the 50% threshold,,,,,
"CCCCCCCCc1ccc(C2CCC(O)(C[N+](=O)[O-])CC2)cc1 (centres unmarked) [Compound 7, 1-(Nitromethyl)-4-(4-octylphenyl)cyclohexanol]",inactive against SphK1,did not cross the 50% threshold,,,,,
"CCCCCCCCc1ccc(C2CCC(=NO)CC2)cc1 (centres unmarked) [Compound 8, 4-(4-Octylphenyl)cyclohexanone oxime]",inactive against SphK1,did not cross the 50% threshold,,,,,
"CCCCCCCCc1ccc([C@H]2CC[C@H](O)CC2)cc1 [Compound 9, (1r,4r)-4-(4-Octylphenyl)cyclohexanol]",inactive against SphK1,did not cross the 50% threshold,,,,,
"CCCCCCCCc1ccc([C@H]2CC[C@H]([N+](C)(C)C)CC2)cc1.[I-] [trans-12a, (1r,4r)-N,N,N-trimethyl-4-(4-octylphenyl)cyclohexanaminium iodide]",,,exaggerated the accumulation,significantly suppressed,no change,dose-dependent decrease,quantitatively inhibited
"CCCCCCCCc1ccc([C@H]2CC[C@H]([N+](C)(C)CCC)CC2)cc1.[I-] [trans-12b, (1r,4r)-N,N-Dimethyl-4-(4-octylphenyl)-N-propylcyclohexanaminium iodide]",,,exaggerated the accumulation,significantly suppressed,no change,complete disappearance of p-Akt band,quantitatively inhibited
